Published values of several laboratories.
Protocols differ between the studies behind these lines.
Target: Inhibitor of nuclear factor kappa-B kinase subunit beta (IKBKB, Homo sapiens, UniProt O14920)
Residues used in one study (O14920 1-756): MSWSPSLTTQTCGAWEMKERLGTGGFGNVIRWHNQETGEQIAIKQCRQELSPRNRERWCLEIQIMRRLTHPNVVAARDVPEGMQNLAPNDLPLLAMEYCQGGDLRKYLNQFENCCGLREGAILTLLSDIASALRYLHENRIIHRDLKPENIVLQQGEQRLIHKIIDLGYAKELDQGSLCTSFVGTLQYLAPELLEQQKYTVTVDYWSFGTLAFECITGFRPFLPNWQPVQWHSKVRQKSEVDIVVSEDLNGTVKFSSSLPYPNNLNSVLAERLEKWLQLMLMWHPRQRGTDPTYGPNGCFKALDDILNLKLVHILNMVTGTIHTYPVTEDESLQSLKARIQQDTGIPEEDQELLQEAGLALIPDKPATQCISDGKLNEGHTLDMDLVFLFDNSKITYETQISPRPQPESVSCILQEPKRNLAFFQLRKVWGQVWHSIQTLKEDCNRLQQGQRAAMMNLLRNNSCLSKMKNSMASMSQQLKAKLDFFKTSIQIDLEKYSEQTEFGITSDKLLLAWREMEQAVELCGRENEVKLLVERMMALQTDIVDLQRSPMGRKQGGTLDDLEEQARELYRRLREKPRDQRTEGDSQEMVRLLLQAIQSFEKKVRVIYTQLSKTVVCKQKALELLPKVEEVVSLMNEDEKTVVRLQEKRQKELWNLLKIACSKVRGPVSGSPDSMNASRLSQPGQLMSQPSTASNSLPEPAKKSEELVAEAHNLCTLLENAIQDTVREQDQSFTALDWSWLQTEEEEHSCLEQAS

N#CC1(c2ccccn2)CCN(Cc2cc(C(=O)O)c(=O)n3ccccc23)CC1 — remaining binding (cell-free assay, competition with immobilised ligand; 1 µM): 100%
COc1ncccc1-c1cnn2ccc(N3CCN(C(=O)OC(C)C)CC3)nc12 — remaining binding (binding, competition with immobilised ligand; 1 µM): 61%
Nc1ncc(-c2nc(N3CCOCC3)nc(N3CCOCC3)n2)c(C(F)F)n1 — remaining binding (binding, competition with immobilised ligand; 10 µM): 77%
CC(C)(C)c1cc(C=C(C#N)C#N)cc(Br)c1O — remaining activity (enzyme activity, inhibitor; 0.5 µM): 95.7%
Cn1cncc1[C@](O)(COc1ccc(C#N)cc1-c1ccc(OC(F)(F)F)cc1)c1ccc(C#N)cc1 — remaining binding (cell-free assay, competition with immobilised ligand; 1 µM): 87%
Cc1nn(C)cc1-c1nc2c(N3CCN(Cc4ccc(Cl)cc4)CC3)c(Cl)cnc2[nH]1 — remaining binding (binding, competition with immobilised ligand; 1 µM): 100%
C#Cc1n[nH]c2c(-c3cn([C@@H](C)c4ccccn4)c(=O)[nH]c3=O)cc(F)cc12 — inhibition (enzyme activity, inhibitor; 0.1 µM): 0.8%
O=c1[nH]c2ccccc2n1C1CCN(Cc2ccc(-c3[nH]c4cc5ncnc5cc4nc3-c3ccccc3)cc2)CC1 — remaining activity (enzyme activity; 0.5 µM): 101%
Cn1cc(-c2cc(F)cc(N3CCn4c(cc5c4CCCC5)C3=O)c2CO)cc(Nc2ccc(N3CCN(C4COC4)CC3)cn2)c1=O — inhibition (enzyme activity, inhibitor; 0.1 µM): 5%
C#Cc1n[nH]c2c(-c3cn([C@@H](C)c4ccccc4)c(=O)[nH]c3=O)cc(F)cc12 — inhibition (enzyme activity, inhibitor; 0.1 µM): -2.2%
